Sampled rows, rich in hits. Any-hit rate of the full collection: about 2.4%.
MMP-13 inhibitor: blocks human MMP13 activity | P45452 | inhibition, % at 4 µM | 0.07% of 65,000 active | AID 570 | MMP-13 fTHP FRET cleavage, Mca fluorescence;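 active = inhibition above the mean of compound-free control plate wells plus 3 SD, cut at about 14% in these data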;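 also: 0% = DMSO wells and 100% = wells with reference MMP-13 inhibitor after basal subtraction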
SF-1 act: SF-1 (human) activation | CHO-K1 Gal4-SF-1 LBD luciferase reporter; % increase over DMSO SF-1-specific signal | activation, % at 10 µM | Q13285 | 1.9% of 65,000 active;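 active = activation above the mean activation of all tested compounds plus 3 SD, cut at about 50% in these data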
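Test system: CHO-K1 cells co-transfected with Gal4 DBD–human SF-1 LBD, 5xGal4 luciferase reporter. Quantity: 4,000 cells per well. Compound: 10 µM only. Incubation: compound added 1 h post-seeding, 20 h exposure at 37 °C, 5% CO2. Detection: SteadyLite luciferase luminescence. Replication: one test per compound.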
HePTP inhibitor: human HePTP phosphatase inhibition | recombinant HePTP phosphatase activity, OD absorbance | P35236 | AID 521 | inhibition, % at 20 µM | 0.64% of 110,000 active; in the data active = inhibition above about 50%;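 also: plate controls were vehicle for no effect and reference inhibitor for full effect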
RORa activator: RORA (human) activation. P35398. CHO-K1 Gal4-RORA LBD luciferase reporter, luminescence; percent increase over mock-subtracted basal signal. activation, % at 10 µM. 1.5% of 65,000 active. AID 560;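 active = activation above the mean of all tested compounds plus 3 SD, cut at about 49% in these data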;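 also: 0% = DMSO-treated RORA cells and 100% = added signal equal to DMSO minus mock-transfected cells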
Target sequence (P35398 whole entry, looked up, the tested form may be a part): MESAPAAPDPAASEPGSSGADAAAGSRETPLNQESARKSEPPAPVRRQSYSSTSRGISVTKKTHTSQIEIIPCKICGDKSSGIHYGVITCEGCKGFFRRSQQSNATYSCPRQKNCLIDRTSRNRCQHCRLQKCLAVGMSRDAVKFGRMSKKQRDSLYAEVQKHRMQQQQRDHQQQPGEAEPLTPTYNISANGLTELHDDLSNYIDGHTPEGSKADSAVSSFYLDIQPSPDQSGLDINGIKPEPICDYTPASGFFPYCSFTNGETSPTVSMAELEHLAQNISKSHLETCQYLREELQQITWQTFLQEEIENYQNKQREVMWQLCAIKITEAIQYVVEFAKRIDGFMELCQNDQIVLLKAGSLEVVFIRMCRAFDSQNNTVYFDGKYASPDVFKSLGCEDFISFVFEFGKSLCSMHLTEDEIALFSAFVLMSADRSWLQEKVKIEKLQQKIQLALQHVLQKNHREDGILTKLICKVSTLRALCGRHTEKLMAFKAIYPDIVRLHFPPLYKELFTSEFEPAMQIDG
Ec RNAP inh: blocks E. coli RNA polymerase transcription; P0A8V2; fluorescence transcription assay; inhibition, %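 (tested at 10 µM)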; 0.2% of 62,000 active; in the data active = inhibition above about 20%;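 also: 0% = enzyme without compound and 100% = no enzyme blank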
AP ELISA ortho: alternative pathway complement inhibition, orthogonal assay; inhibition, % at 5 µM; 0.08% of 62,000 active; Human serum alternative complement pathway, LPS-coated ELISA, C3 deposition; tested in compound mixtures; AID 1235;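 active = inhibition above 30% in each of the two pooled mixtures holding the compound, so the lower value exceeds 30%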;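 also: 0% = serum in Mg-EGTA without compound and 100% = EDTA serum blank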
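Test system: human serum complement alternative pathway, C3 deposition onto LPS / Medium: Mg2+-EGTA GVB++ buffer containing human serum at 1:15 dilution / Probe or stimulus: Plate-bound LPS / Times: 1 h at 37 °C / Signal: ELISA with HRP anti-human C3 antibody, TMB substrate, absorbance 450 nm / Measure: percent inhibition / Repeats: two pool placements per compound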
Active calls of the source: *; nt = no result given.

SMILES	MMP-13 inhibitor	SF-1 act	HePTP inhibitor	RORa activator	Ec RNAP inh	AP ELISA ortho
O=C(Nc1cccc2nsnc12)c1ccc2c(c1)OCCO2	-5.3	54.2*	-1.7	69.6*	13.8	0.6
N=C1C(c2nc3ccccc3[nH]2)=C(O)CN1c1ccccc1	-0.7	49.8*	10.0	43.5	3.6	15.9
Fc1ccc(Cc2nnc(-c3cccs3)o2)cc1	-4.8	35.9	-6.0	63.4*	9.0	13.7
COc1ccccc1NCN1C(=O)S/C(=C/c2ccc(C)cc2)C1=O	nt	nt	11.8	nt	nt	nt
CC(C)CC(=O)NC(NC(=O)CC(C)C)c1cccc([N+](=O)[O-])c1	nt	nt	55.6*	nt	nt	nt
O=C(O)C1Nc2c(cccc2[N+](=O)[O-])C2C=CCC12 (configuration not stated)	nt	nt	103.5*	nt	nt	nt
COC(=O)c1cccc(NC(=O)CSc2nnnn2C)c1	-2.9	9.0	0.3	12.0	10.1	8.8
Clc1ccccc1-c1nc(-c2ccccc2)n[nH]1	4.9	18.3	8.4	60.9*	4.2	-9.5
Cc1c(NC(=S)NCc2ccccc2)c(=O)n(-c2ccccc2)n1C	nt	nt	-6.4	nt	nt	nt
Cc1ncsc1C(=O)Nc1nc2c(s1)CCCC2	1.5	66.1*	3.2	56.8*	1.3	9.9
CCC(=O)c1ccc(Br)cc1[N+](=O)[O-]	nt	nt	7.2	nt	nt	nt
CCOC(=O)CNC(=O)c1ccc(OC)cc1	nt	nt	-12.4	nt	nt	nt
COc1ccccc1-c1nc(-c2ccccn2)no1	-12.2	-32.2	4.4	-50.4	0.6	9.1
O=C(NC1CCCCC1)c1cc2nc(-c3ccco3)cc(C(F)(F)F)n2n1	-21.3	10.6	4.9	15.9	11.6	7.7
C=CCN(CC=C)S(=O)(=O)c1ccc2nc(NC(=O)C(C)C)sc2c1	0.3	19.9	5.3	60.0*	4.1	16.0
Cc1nc(N)sc1-c1csc(Nc2ccccc2)n1	-0.8	89.8*	4.8	49.9*	3.6	10.1
Cc1cccc(N2CCN(C(=O)Nc3ccc(Cl)cc3)CC2)c1C	nt	nt	4.4	nt	nt	nt
CCOc1ccc(C(=O)Nc2cccc(S(N)(=O)=O)c2)cc1Br	nt	nt	102.7*	nt	nt	nt
c1ccc(OCCSc2nnnn2-c2ccccc2)cc1	0.3	63.3*	5.6	35.1	7.4	7.7
CCOC(=O)c1cccc(NC(=O)Cn2cnc3c2c(=O)n(C)c(=O)n3C)c1	10.3	5.6	1.2	-24.5	6.7	-5.2
Cc1cc(C)c2nc3s/c(=C/c4cccn4-c4ccc([N+](=O)[O-])cc4)c(=O)n3c2c1	nt	nt	84.7*	nt	nt	nt
CCN(CC)c1ccc(/C=C(\C#N)C(=O)NC)cc1	nt	nt	6.5	nt	nt	nt
CN(c1ccc(C(=O)Nc2cc(Cl)cc(Cl)c2)cc1)S(=O)(=O)c1ccccc1	nt	nt	-6.1	nt	nt	nt
CCCCc1c(O)nc(N2CCN(Cc3ccccc3)CC2)[nH]c1=O	2.9	0.2	5.3	22.7	42.6*	6.7
CSc1cccc(NC(=O)Nc2ccccc2)c1	4.7	50.1*	5.7	63.4*	nt	nt
SMILES	MMP-13 inhibitor	SF-1 act	HePTP inhibitor	RORa activator	Ec RNAP inh	AP ELISA ortho
Cn1c2ccccc2c2nnc(SCc3ccccc3Cl)nc21	nt	nt	13.4	nt	nt	nt
O=C(CSc1nnnn1-c1ccccc1)Nc1ccc2nc(SCc3ccccc3)sc2c1	nt	nt	-6.4	nt	nt	nt
CC1CCCN(c2ccc(C(=O)NCc3cccs3)cn2)C1 (configuration not stated)	2.5	70.2*	13.0	56.3*	-1.1	-8.2
CC(C)(C)n1ncc2c(=O)n(CC(=O)OCc3ccccc3)cnc21	6.3	22.6	nt	8.8	0.8	15.1
CCn1cc(C(=O)NCCCN(C)c2ccccc2)c(=O)c2cc(S(=O)(=O)N(C)C)ccc21	-1.3	1.4	-2.2	20.0	6.0	7.2
O=c1cc(Nc2ccc3c(c2)OCCO3)[nH]c(=O)n1-c1ccc(Cl)cc1	1.2	40.1	-15.2	50.0*	0.4	5.2
O=C(O)c1cccc(-c2ccc(/C=C3\SC(=S)N(c4cccc(F)c4)C3=O)o2)c1	nt	nt	17.0	nt	nt	nt
COc1ccc(NC(=O)c2cnn3c2NC(c2ccccc2)CC3C(F)(F)F)cc1OC (configuration not stated)	nt	nt	-19.4	nt	nt	nt
O=C(O)c1cccc2c1NC(c1cccc3ccccc13)C1CC=CC21 (configuration not stated)	nt	nt	102.2*	nt	nt	nt
Cc1ccc(NC(=O)N(Cc2ccccc2)C(C)C2CC2)cc1 (configuration not stated)	nt	nt	102.4*	nt	nt	nt
O=C(Nc1ccc2c(c1)OCO2)c1c(F)cccc1F	2.8	57.6*	-6.1	25.3	2.1	-16.6
N#Cc1c(C(F)(F)F)cc(-c2cccs2)nc1SCC(=O)Nc1ccc(S(N)(=O)=O)cc1	nt	nt	73.2*	nt	nt	nt
Cc1ccc(/C=C/C(=O)Nc2ncc(Cc3ccc(F)cc3)s2)o1	nt	nt	3.7	nt	nt	nt
COCCNC(=O)c1noc2c1CCc1cc(OC)ccc1-2	-9.2	72.0*	3.7	36.5	-4.9	12.1
Cc1cccc(NC(=O)CSc2cc(Cl)ccc2Cl)c1	nt	nt	3.9	nt	nt	nt
CC1CCN(c2ccc(C(=O)NCCc3ccccc3)cn2)CC1	-3.4	28.4	8.2	60.2*	-0.4	1.9
N#C/C(=C1/CCCCCN1)c1nc2ccccc2[nH]1	2.5	18.8	-5.1	44.2	1.0	13.6
CCC(Oc1ccccc1)C(=O)Nc1nc2ccc(S(C)(=O)=O)cc2s1 (configuration not stated)	nt	nt	10.2	nt	nt	nt
O=C(CSc1ncn[nH]1)Nc1nc(-c2ccccc2)ns1	8.4	54.6*	2.9	37.8	2.5	20.5
CCc1ccc(CCC(=O)Nc2ccc(C)c(C)c2)o1	1.3	55.5*	7.0	18.9	11.6	1.9
COCC(C)NC(=O)c1noc2c1CCc1cc(OC)ccc1-2 (configuration not stated)	1.6	67.6*	0.0	6.2	1.4	13.1
CC(C)C1=NN2C(=N)/C(=C/c3ccc(-c4cccc(C(=O)O)c4)o3)C(=O)N=C2S1	nt	nt	24.9	nt	nt	nt
CC1(C)CC(=O)c2sc(N3CCCCC3)nc2C1	2.4	12.7	4.6	36.2	9.6	-4.3
CCN1C(=O)/C(=C\c2ccc(-c3ccc(C(=O)OC)cc3)o2)SC1=S	nt	nt	1.1	nt	nt	nt
Cc1cc(C(=O)CSc2nnnn2-c2ccc(Cl)cc2)c(C)n1CC1CCCO1 (configuration not stated)	-12.4	8.1	5.2	3.2	9.6	3.6
SMILES	MMP-13 inhibitor	SF-1 act	HePTP inhibitor	RORa activator	Ec RNAP inh	AP ELISA ortho
COc1ccc(N(CC(=O)Nc2cc(Cl)cc(Cl)c2)S(=O)(=O)c2ccccc2)cc1	nt	nt	4.3	nt	nt	nt
CC(=O)Nc1ccc(NS(=O)(=O)c2ccc(NC(C)=O)cc2)cc1	nt	nt	6.9	nt	nt	nt
CCCn1c(=O)c2ccccc2n2c(SCc3nc4ccccc4s3)nnc12	1.5	69.9*	-0.6	42.3	3.8	1.8
CN(C)c1ccc(/C=C/c2cc(C(F)(F)F)[nH]c(=O)n2)cc1[N+](=O)[O-]	nt	nt	12.6	nt	nt	nt
O=C(CCN1C(=O)/C(=C/c2ccccc2)SC1=S)NNC(=O)c1ccccc1Br	nt	nt	9.0	nt	nt	nt
c1ccc2nc3c(nc2c1)c1ccccc1n3CCN1CCOCC1	-0.8	91.3*	-10.2	14.1	12.3	-4.7
Cc1ccc(C)c(-n2c(N)c(C(N)=O)sc2=S)c1	4.0	2.4	-2.2	-11.9	40.1*	7.3
O=C(COc1cccc2ccccc12)Nn1cnnc1	nt	nt	-2.7	nt	nt	nt
O=C(NCCc1ccccc1)c1noc2c1CCCCC2	3.8	59.8*	4.6	47.9	4.7	8.6
CCc1nc2oc3ccccc3c(=O)c2c(=O)n1CCOC	1.5	4.7	-4.9	29.5	nt	2.8
Nc1nc(-c2ccc3c(c2)CCCC3)cs1	3.4	37.0	6.2	75.6*	8.1	-3.5
